# Published values collected from several papers.
# CDK5 with p25: Cyclin-dependent kinase 5, with p25 (CDK5, Homo sapiens, UniProt Q00535)
# CDK5: Cyclin-dependent kinase 5 (CDK5, Homo sapiens, UniProt Q00535)
Structure (SMILES),target,observed,action,method,tested at,quantity,value
COc1ccc2oc(-c3ccc4nc(N)oc4c3)c/c(=N\c3ccccc3NC(=O)CCN)c2c1,CDK5 with p25,binding,,,1 µM,remaining binding,102%
COc1ccc2[nH]c3c4[nH]c5ccc(OC)cc5c4c4c(c3c2c1)C(=O)NC4=O,CDK5,binding,,competition with immobilised ligand,1 µM,remaining binding,75%
CC#CC(=O)N1CCC[C@H]1c1nc(-c2ccc(C(=O)Nc3ccccn3)cc2)c2c(N)nccn12,CDK5,enzyme activity,inhibitor,,1 µM,inhibition,0%
CC(C)S(=O)(=O)c1ccc2nccc(Nc3ccc4sc(C5CCCC5)nc4c3)c2c1,CDK5 with p25,enzyme activity,inhibitor,,1 µM,activity vs control,97.5%
C1=C/COCc2cc(ccc2OCCN2CCCC2)Nc2nccc(n2)-c2cccc(c2)COC/1,CDK5,binding,,,0.1 µM,remaining binding,100%
C[C@]1(O)CCCN(c2nc(Nc3ccc(S(=O)(=O)N[C@H]4CC[C@H](CN5CCN(c6ccc(C7CCC(=O)NC7=O)cc6F)CC5)CC4)cc3F)ncc2C(F)(F)F)C1 (stereo partly shown),CDK5,binding,,competition with immobilised ligand,1 µM,remaining binding,59%
CCCCC(=O)Nc1ccc(-c2ccc3ncn(CCC)c(=O)c3c2)cn1,CDK5,binding,,competition with immobilised ligand,0.5 µM,remaining binding,78%
C[C@]1(O)CCCN(c2nc(Nc3ccc(S(=O)(=O)N[C@H]4CC[C@H](CN5CCN(c6ccc(C7CCC(=O)NC7=O)cc6F)CC5)CC4)cc3Cl)ncc2C(F)(F)F)C1 (stereo partly shown),CDK5,binding,,competition with immobilised ligand,1 µM,remaining binding,72%
Cc1ccc(NC(=O)c2ccnc(C(F)(F)F)c2)cc1-c1cc(OCCO)nc(N2CCOCC2)c1,CDK5,binding,,competition with immobilised ligand,1 µM,remaining binding,95%
CO[C@@H]1[C@H](N(C)C(=O)c2ccccc2)C[C@H]2O[C@]1(C)n1c3ccccc3c3c4c(c5c6ccccc6n2c5c31)C(=O)NC4,CDK5,enzyme activity,inhibitor,,1 µM,inhibition,0%
